According to ChEMBL document CHEMBL3526140, “Prediction of human intestinal absorption of the prodrug temocapril by in situ single-pass perfusion using rat intestine with modified hydrolase activity” (Drug Metab Dispos, 2011):

Assays:
[1] = tested on: Jejunum; test: Intracellular drug level in Wistar rat jejunum at 100 uM at pH 6.4 by in-situ single-pass perfusion method; assay type: ADME, tissue-based; details: in vivo
Summary of the method: (§1)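 Rats fasted 18–24 h, anesthetized with intraperitoneal pentobarbital. Isolated cannulated jejunal segment kept at 37°C in Krebs–Henseleit buffer with 3% BSA and 10 mM glucose. Vascular perfusion with Krebs–Henseleit (pH 7.4) at 2.5 ml/min. Lumen perfused at 0.2 ml/min with phosphate buffer (pH 5.4, 6.4 or 7.4) containing 100 µM drug plus FD-4. Luminal and vascular samples assayed by HPLC (UV 258 nm). Parameters normalized to 10 cm intestine. Mean ± S.D., n = 3–6.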

[2] = tested on: Jejunum; test: Drug uptake in Wistar rat jejunum blood vessel assessed as rate of drug appearance at 100 uM by in-situ single-pass perfusion method; assay type: ADME, tissue-based; details: in vivo; summary of the method: as §1
[3] = tested on: Jejunum; test: Drug uptake in Wistar rat jejunum blood vessel assessed as rate of drug appearance at 100 uM at pH 6.4 by in-situ single-pass perfusion method; assay type: ADME, tissue-based; details: in vivo, pH 6.4, 100 µM; summary of the method: as §1
[4] = tested on: Jejunum; test: Drug uptake in Wistar rat jejunum lumen assessed as rate of drug appearance at 100 uM by in-situ single-pass perfusion method; assay type: ADME, tissue-based; details: in vivo; summary of the method: as §1
[5] = Partition coefficient, log P between n-octanol and phosphate buffer at pH 7.4; assay type: physicochemical
[6] = tested on: Jejunum; test: Apparent absorption clearance in Wistar rat jejunum at 100 uM at pH 6.4 by in-situ single-pass perfusion method; assay type: ADME, tissue-based; details: in vivo; summary of the method: as §1

- Drug uptake [1]: 2.99 nmol/g
- Drug uptake [2]: 1.22 nmol/min
- Drug uptake [3]: 0.193 nmol/min
- Drug uptake [4]: 2.25 nmol/min
- logD [5]: 2.5
- CL(app) [6]: 1.87 µL/min
SMILES: O=C(O)CN1C[C@@H](c2cccs2)SC[C@H](N[C@@H](CCc2ccccc2)C(=O)O)C1=O [TEMOCAPRILAT]
